# Measurements pooled from the literature.
# Protocols differ between the studies behind these lines. pIC50: −log10 of the molar value.
# Cell line: PC-3
# Effect on: cell growth or viability
# Method: MTT
Structure (SMILES),time,pIC50
Cc1ccc(-c2cc(-c3c(Cl)cccc3Cl)c3c(=O)n(C)c(=O)n(C)c3n2)cc1,48 h,5.00
CCOc1nc(-c2cccc(O)c2)cc(-c2cc3cc(Cl)ccc3nc2N2CCOCC2)c1C#N,72 h,6.76
Cc1nc(N(C)c2ccc3c(c2)/C(=C/c2ccccc2Cl)C(=O)N3C)c2ccccc2n1,,4.63
CCCOc1nc(-c2cccc(O)c2)cc(-c2cc3ccccc3nc2N2CCOCC2)c1C#N,72 h,6.81
Cc1nc(Nc2ccc3c(c2)CC(=O)N3)c2ccccc2n1,,4.69
Cc1ccc(-c2cc(-c3c(Cl)cccc3Cl)c3c(=O)[nH]c(=O)[nH]c3n2)cc1,48 h,4.31
COc1cccc2c1C(=O)c1c(O)c3c(c(O)c1C2=O)C[C@@](O)(C(=O)CO)C[C@@H]3O[C@H]1C[C@H](N)[C@H](O)[C@H](C)O1,72 h,6.21
Cc1nc(Nc2ccc3c(c2)/C(=C/c2ccccc2C)C(=O)N3)c2ccccc2n1,,4.57
COc1ccc(-c2cc(-c3cc(OC)ccc3OC)c3c(=O)[nH]c(=O)[nH]c3n2)cc1,48 h,4.72
[NH2][Pt]([NH2])([Cl])[Cl],,5.08
Nc1n[nH]c2nc(-c3cccc(O)c3)cc(-c3cc4ccccc4nc3N3CCOCC3)c12,72 h,7.25
COc1cc2ncnc(N(C)c3ccc4c(c3)/C(=C/c3cccc(Cl)c3)C(=O)N4C)c2cc1OC,,5.26
COc1ccc(-c2cc(-c3ccc(C)cc3)nc3c2c(=O)n(C)c(=O)n3C)cc1OC,48 h,4.41
CCOc1nc(-c2cccc(O)c2)cc(-c2cc3ccccc3nc2N2CCOCC2)c1C#N,72 h,6.93
